Published values from different studies.

Compound | test | test system | conditions | measurement | result
Cc1cc(C)nc(Nc2ncc(C(=O)NCCc3c(C)[nH]c4ccccc34)cn2)c1 | metabolic stability | cynomolgus monkey, hepatocytes | 1 µM | half-life | 16 min
CCCCCCCC/C=C\CCCCCCCC(=O)OC[C@](C)(O)C[C@@H]1NC(=O)[C@@H]2Cc3c([nH]c4ccccc34)SC[C@H](NC(=O)[C@@H]([C@H](C)O)NC(=O)[C@H](C)NC1=O)C(=O)N1C[C@@H](O)C[C@H]1C(=O)N[C@@H](C)C(=O)N2 | – | – | – | logP | 1.7
O=C(NCCCCCn1ccc2ccc(F)cc21)Oc1cccc2[nH]ccc12 | HPLC | – | – | chromatographic logP | 3.5
NCC(=O)Nc1ccc(-n2nc(C(F)(F)F)cc2-c2ccc3c(ccc4ccccc43)c2)cc1 | – | mouse, plasma | oral, 80 mg/kg, single dose | half-life | 1320 min
CN[C@H](CC(C)C)C(=O)N[C@H]1C(=O)N[C@@H](CC(N)=O)C(=O)N[C@H]2C(=O)NC3C(=O)N[C@H](C(=O)N[C@H](C(=O)NCCC[N+](C)(C)C)c4cc(O)cc(O)c4-c4cc3ccc4O)[C@H](O)c3ccc(c(Cl)c3)Oc3cc2cc(c3OC2OC(CO)C(O)[C@H](O)[C@@H]2O[C@H]2CC(C)(NCc3ccc(-c4ccc(Cl)cc4)cc3)[C@H](O)[C@H](C)O2)Oc2ccc(cc2Cl)[C@H]1O (some centres unmarked) | – | mouse, plasma | intravenous, 50 mg/kg | half-life | 372 min
O=C(O)c1cccc(OC(=O)N2CCC(CCn3ccc4ccc(F)cc43)CC2)c1 | HPLC | – | – | chromatographic logP | 3.6
C=C[C@H]1CN2CC[C@H]1C[C@H]2[C@H](O)c1ccnc2ccccc12 | – | water | – | logP | 2.68
N=c1c2c(-c3ccccc3)c(-c3ccccc3)n(Cc3ccccc3)c2ncn1[C@H]1CC[C@H](O)CC1 | metabolic stability | monkey, hepatocytes | 1 µM, 4 h | compound remaining | 119%
CC[C@H]1CN2CC[C@H]1C[C@H]2[C@H](O)c1ccnc2ccc(OC)cc12 | – | water | – | logP | 3.07
O=C(OC(C(F)(F)F)C(F)(F)F)N1CCN(Cc2ccc(C(F)(F)F)cc2N2CCCC2)CC1 | HPLC | – | – | chromatographic logP | 7.4
C[C@]12CC[C@H](O)CC1=CC[C@@H]1[C@@H]2CC[C@]2(C)C(n3cnc4ccccc43)=CC[C@@H]12.Cl | – | mouse, plasma | oral, 10 mg/kg | half-life | 310 min
Cc1ccncc1OC(=O)NCCCCCn1ccc2ccc(F)cc21 | HPLC | – | – | chromatographic logP | 2.7
CCN(CC)CCCC[C@H](NC(=O)[C@H](CC(C)C)NC(=O)[C@H](C)NC(=O)[C@H](Cc1ccccc1)NC(=O)c1ccc(C(C)(C)C)cc1)C(=O)N[C@@H](CO)C(=O)OC | – | male Swiss mouse, blood | intravenous, 3 mg/kg | half-life | 5.4 min
Cc1ccccc1C(=O)NN=Cc1ccc(O)c(Br)c1 | – | mouse, plasma | intravenous, 1.6 mg/kg | half-life | 74.6 min
Nc1nc(-c2ccccc2)nc2[nH]nc(Nc3ccc(C(F)(F)F)cc3)c12 | – | mouse, plasma | oral, 100 mg/kg, 30 min | concentration | 418 ng/mL
N#Cc1ccccc1OC(=O)NCCCCCn1ccc2ccc(F)cc21 | HPLC | – | – | chromatographic logP | 3.9
C[C@]12CC[C@H](n3ccnc3)CC1=CC[C@@H]1[C@@H]2CC[C@]2(C)C(n3cnc4ccccc43)=CC[C@@H]12.Cl | – | male CD-1 mouse, plasma | intravenous, 1 mg/kg | half-life | 1030 min
